# According to PMC11393732 (RSC Medicinal Chemistry, 2024):
# How the values were obtained:
# KDM3A [1] = target: T1, KDM3A (Homo sapiens, UniProt Q9Y4C1); assay: Western blot KDM3A degradation in SW480 cells; type: cell-based
# T1 sequence (Q9Y4C1 1-1321): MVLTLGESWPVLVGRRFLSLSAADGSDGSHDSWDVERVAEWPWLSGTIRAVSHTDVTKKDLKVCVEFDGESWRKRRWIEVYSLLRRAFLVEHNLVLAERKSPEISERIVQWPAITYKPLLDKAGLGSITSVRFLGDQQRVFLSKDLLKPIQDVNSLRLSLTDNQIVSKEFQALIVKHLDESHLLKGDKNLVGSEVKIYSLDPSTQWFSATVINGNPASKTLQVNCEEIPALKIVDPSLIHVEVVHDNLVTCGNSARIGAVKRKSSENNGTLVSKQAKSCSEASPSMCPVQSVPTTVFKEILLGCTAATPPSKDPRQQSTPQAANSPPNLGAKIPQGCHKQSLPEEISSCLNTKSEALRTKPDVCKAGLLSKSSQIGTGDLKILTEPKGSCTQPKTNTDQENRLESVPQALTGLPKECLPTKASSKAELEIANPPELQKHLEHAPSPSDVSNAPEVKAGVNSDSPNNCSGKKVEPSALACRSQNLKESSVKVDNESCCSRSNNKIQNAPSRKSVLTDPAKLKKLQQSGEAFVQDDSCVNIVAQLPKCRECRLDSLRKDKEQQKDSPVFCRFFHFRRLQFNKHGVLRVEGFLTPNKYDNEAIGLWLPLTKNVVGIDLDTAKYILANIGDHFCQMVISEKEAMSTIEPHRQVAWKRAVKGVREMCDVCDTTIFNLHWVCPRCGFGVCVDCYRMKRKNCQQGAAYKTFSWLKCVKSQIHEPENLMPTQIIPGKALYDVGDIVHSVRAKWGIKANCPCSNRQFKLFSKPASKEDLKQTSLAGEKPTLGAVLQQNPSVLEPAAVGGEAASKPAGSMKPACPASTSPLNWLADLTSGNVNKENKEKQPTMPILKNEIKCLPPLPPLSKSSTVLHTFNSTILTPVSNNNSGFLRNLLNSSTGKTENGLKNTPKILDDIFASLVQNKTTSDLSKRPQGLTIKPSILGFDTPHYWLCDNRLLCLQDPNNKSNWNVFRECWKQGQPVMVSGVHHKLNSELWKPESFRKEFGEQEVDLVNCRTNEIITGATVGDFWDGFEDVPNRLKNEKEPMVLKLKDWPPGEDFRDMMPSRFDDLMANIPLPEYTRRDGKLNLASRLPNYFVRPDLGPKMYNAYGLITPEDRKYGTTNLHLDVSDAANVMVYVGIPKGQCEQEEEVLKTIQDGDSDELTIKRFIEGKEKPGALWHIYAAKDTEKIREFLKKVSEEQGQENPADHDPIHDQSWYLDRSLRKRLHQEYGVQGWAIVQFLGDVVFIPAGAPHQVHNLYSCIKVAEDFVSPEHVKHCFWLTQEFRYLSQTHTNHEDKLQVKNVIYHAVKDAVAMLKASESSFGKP
# In short: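 SW480 cells exposed to test compound for 16 h, then total lysates protein-normalised and run on SDS-PAGE. Semi-dry transfer to PVDF, 1 h block in 5% milk. Primary antibody overnight at 4 °C in 1% milk, secondary 1 h at RT, TBST washes, α-tubulin as loading control. Rescue arms co-treated with MLN4924 (1 μM) or pomalidomide (100 μM). Test compound at 0.1 μM for the KDM3A blot and 1 μM for the KDM3B blot.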
# KDM3A [2] = target: T1, KDM3A; assay: Western blot KDM3A degradation in HCP-1 cells; type: cell-based
# KDM3B [3] = target: T2, KDM3B (Homo sapiens, UniProt Q7LBC6); assay: Western blot KDM3B degradation in HCP-1 cells; type: cell-based
# T2 sequence (Q7LBC6 whole entry): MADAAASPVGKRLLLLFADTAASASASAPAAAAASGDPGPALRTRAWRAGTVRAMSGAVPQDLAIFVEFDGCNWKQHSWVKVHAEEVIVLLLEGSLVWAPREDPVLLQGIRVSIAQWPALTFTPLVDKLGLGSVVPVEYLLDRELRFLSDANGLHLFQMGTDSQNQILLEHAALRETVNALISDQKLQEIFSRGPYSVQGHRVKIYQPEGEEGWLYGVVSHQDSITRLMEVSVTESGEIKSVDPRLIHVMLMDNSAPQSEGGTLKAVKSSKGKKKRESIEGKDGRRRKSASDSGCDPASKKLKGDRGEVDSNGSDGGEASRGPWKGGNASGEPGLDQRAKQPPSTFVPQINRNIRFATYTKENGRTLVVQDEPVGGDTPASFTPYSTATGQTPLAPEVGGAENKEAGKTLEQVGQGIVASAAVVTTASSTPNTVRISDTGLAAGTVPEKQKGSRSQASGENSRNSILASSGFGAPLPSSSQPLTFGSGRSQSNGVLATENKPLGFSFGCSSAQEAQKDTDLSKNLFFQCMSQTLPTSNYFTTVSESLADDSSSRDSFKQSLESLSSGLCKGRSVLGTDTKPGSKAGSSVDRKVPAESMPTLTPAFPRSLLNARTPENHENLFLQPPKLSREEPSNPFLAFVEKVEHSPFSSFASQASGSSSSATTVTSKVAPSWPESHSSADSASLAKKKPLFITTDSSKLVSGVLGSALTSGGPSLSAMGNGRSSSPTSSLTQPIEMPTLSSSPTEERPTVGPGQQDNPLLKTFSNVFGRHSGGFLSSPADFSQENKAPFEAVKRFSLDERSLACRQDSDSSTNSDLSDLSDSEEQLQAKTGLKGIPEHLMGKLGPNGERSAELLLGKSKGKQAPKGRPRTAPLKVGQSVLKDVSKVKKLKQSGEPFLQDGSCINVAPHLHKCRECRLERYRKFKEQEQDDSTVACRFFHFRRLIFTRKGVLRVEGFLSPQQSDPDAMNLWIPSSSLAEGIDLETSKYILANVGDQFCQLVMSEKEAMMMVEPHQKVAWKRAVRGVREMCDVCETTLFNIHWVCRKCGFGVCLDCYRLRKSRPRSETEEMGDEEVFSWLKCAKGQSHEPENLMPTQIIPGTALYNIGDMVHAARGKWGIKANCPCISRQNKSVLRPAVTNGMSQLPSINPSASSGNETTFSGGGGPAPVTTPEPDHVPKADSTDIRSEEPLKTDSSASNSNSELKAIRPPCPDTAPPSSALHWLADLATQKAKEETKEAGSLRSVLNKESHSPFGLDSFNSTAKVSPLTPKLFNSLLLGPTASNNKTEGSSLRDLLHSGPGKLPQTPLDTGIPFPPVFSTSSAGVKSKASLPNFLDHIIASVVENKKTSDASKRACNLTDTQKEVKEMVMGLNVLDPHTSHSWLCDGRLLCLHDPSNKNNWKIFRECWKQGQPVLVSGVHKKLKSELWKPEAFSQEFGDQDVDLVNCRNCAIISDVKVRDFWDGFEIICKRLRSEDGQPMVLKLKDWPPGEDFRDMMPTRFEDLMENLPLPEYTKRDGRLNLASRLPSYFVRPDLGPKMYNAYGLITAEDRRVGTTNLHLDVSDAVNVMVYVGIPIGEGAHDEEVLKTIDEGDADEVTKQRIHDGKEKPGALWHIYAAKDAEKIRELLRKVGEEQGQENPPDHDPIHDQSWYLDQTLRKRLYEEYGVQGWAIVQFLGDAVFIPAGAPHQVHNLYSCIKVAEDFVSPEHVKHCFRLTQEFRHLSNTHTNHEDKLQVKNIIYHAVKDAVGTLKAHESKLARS
# GSPT1 = GSPT1 (Homo sapiens, UniProt P15170); assay: Western blot neo-substrate GSPT1 degradation in SW480 cells; type: cell-based; conditions: 16 hours
# Chain of GSPT1 (Q16531 whole entry): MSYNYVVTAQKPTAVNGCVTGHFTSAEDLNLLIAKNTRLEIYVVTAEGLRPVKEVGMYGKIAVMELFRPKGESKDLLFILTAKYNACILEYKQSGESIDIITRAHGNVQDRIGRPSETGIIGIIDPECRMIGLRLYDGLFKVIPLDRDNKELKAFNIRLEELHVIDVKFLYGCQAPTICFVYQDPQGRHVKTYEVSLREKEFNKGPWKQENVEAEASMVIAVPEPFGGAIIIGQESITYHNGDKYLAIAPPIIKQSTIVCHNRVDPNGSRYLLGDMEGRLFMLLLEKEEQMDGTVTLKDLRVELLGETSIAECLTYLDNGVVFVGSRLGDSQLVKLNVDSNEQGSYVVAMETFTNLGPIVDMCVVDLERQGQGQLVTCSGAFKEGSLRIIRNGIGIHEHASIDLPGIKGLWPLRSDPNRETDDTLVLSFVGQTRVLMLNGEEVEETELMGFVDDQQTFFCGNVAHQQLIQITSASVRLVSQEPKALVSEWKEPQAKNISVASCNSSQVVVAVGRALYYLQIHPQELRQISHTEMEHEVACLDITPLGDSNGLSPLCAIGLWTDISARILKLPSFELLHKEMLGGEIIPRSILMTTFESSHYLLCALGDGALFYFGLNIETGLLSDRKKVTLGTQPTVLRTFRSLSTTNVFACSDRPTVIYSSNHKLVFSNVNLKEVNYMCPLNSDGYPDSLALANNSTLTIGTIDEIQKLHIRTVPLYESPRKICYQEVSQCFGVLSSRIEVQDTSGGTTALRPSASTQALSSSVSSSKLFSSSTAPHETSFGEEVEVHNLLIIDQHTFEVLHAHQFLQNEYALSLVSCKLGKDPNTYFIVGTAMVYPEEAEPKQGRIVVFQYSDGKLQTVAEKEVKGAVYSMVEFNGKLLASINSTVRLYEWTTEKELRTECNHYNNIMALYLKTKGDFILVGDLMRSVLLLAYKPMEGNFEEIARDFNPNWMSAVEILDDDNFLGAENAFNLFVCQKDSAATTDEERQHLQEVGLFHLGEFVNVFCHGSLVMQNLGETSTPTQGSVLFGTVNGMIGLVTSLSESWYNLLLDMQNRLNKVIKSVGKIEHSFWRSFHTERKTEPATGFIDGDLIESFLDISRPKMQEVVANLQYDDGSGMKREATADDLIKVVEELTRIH
# Chain of GSPT1 (Q96SW2 whole entry, further chain): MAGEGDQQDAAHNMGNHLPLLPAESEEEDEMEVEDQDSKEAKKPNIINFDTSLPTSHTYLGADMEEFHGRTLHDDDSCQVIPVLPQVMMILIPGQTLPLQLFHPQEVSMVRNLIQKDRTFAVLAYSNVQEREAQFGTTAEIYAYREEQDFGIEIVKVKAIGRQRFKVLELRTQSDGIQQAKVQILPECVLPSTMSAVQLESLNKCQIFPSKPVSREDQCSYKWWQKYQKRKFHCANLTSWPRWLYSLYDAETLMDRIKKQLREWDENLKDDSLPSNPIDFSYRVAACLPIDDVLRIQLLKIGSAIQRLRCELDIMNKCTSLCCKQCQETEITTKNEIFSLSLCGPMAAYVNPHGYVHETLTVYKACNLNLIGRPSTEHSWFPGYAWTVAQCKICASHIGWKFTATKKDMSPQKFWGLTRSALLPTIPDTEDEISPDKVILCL
# Chain of GSPT1 (P15170 whole entry): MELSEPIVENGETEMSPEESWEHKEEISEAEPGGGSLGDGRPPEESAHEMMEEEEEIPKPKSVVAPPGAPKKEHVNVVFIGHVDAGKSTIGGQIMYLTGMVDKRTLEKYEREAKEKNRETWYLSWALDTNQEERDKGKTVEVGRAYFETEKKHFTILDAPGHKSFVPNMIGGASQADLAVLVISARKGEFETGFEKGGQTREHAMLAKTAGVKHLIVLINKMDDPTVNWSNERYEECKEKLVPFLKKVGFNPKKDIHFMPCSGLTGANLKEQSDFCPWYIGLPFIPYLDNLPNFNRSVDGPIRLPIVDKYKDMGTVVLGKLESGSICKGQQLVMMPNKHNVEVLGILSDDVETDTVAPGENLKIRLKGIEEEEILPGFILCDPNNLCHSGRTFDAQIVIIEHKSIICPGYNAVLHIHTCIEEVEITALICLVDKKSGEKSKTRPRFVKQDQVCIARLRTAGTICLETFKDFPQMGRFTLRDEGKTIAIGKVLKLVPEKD
# CRL-1790 cells = assay: CCK-8 based toxicity assay; type: cell-based, human
# In short: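 Non-malignant human colon epithelial CRL-1790 cells grown in EMEM with 10% FBS and 1% pen–strep at 37 °C and 5% CO2. Seeded at 3 × 10^3 cells/well in 96-well plates, then exposed to test compound. Viability read by CCK-8 at 48 h as OD 450 nm. TD50 derived from the dose–response.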
# [4] = test system: Wnt target genes in SW480 cells; assay: RT-qPCR of Wnt target gene expression in SW480; type: cell-based, human
# In short: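 Cells in 6-well plates exposed to test compound for 16 h. Total RNA extracted; 1 μg reverse-transcribed with M-MuLV and random hexamers. SYBR Green qPCR for the named genes, quantified by 2ΔΔct against tubulin. Mean ± SD; unpaired two-tailed Student's t-test.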
# ALDH^high-HCP-1 CSCs = assay: Tumor sphere formation assay HCP-1; type: cell-based, human; conditions: 2 weeks
# In short: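 Trypsinised cells passed through a 40 μm strainer and stained with ALDEFLUOR. ALDHHigh cells sorted by FACS, with DEAB-treated cells as gating control. Plated at 1000 cells/well on ultra-low attachment in serum-free MEBM containing 2% B27, 20 ng mL−1 EGF, 10 ng mL−1 FGF, 1 ng mL−1 hydrocortisone, 5 μg mL−1 insulin and 100 μM β-mercaptoethanol. Dosed 1 h after plating; medium renewed at 1 week. Spheres >40 μm counted at 2 weeks for ED50.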
# KDM3A [5] = target: T1, KDM3A; assay: IHC of HCP-1 xenograft tumors, KDM3A; type: in vivo, mice
# In short: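 Tumours came from ALDHHigh HCP-1 xenografts in NSG mice given test compound IP (3, 10 or 35 mg kg−1) for 16 days. Paraffin sections were deparaffinised and rehydrated, then antigen-unmasked. Peroxidase blocked; sections blocked 1 h in 10% goat serum. Primary antibody overnight at 4 °C, biotinylated secondary 30 min at RT, avidin–biotin peroxidase detection, hematoxylin counterstain.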
# KDM3B [6] = target: T2, KDM3B; assay: IHC of HCP-1 xenograft tumors, KDM3B; type: in vivo, mice; conditions: HCP-1 xenograft tumor tissues
# [7] = Hepatic metabolism S9 fraction incubation, rat
# [8] = Hepatic metabolism S9 fraction incubation, human
# [9] = 0.1 μM, plus glutathione, UDPGA, PAPS, 37 °C
smiles,measurement,setting,value
"O=C1CCC(N2C(=O)c3cccc(NCCOCCOCCOCCOCCNC(=O)c4ccc(O)c5ncccc45)c3C2=O)C(=O)N1 (stereo not drawn) [Compound 4, N-(14-((2-(2,6-Dioxopiperidin-3-yl)-1,3-dioxoisoindolin-4-yl)amino)-3,6,9,12-tetraoxatetradecyl)-8-hydroxyquinoline-5-carboxamide]",Dmax,"KDM3A [1]; SW480, read-out: Dmax KDM3A",65.3%
same,KDM3A degradation with MLN4924 co-treatment,"KDM3A [1]; SW480, MLN4924 1 μM, compound 4 0.1 μM",could be restored by MLN4924
same,KDM3A degradation with pomalidomide or IOX1 co-treatment,"KDM3A [1]; SW480, pomalidomide 100 μM, compound 4 0.1 μM",could also be suppressed by either pomalidomide or IOX1
same,KDM3A degradation (western blot),"KDM3A [1]; SW480 cells, 16 hours",degrades both KDM3A and KDM3B at nanomolar concentrations
same,DC50,"KDM3A [1]; read-out: DC50 KDM3A, SW480 cells, 16 hours",13.7 nM
same,KDM3A degradation,KDM3A [2],potently induce KDM3A and KDM3B degradation
same,KDM3B degradation,KDM3B [3],potently induce KDM3A and KDM3B degradation
same,GSPT1 degradation,GSPT1,did not induce
same,cell growth of CRL-1790,"CRL-1790 cells; 60 μM, two-day treatment",not dramatically affected
same,TD50 CRL-1790,"CRL-1790 cells; CCK8 assay, 48 h post drug treatment",285.4 µM
same,"suppression of Wnt target gene expression (AXIN2, DKK1, CCND1)","[4]; SW480, 50 μM, 16-hour treatment, in most cases",≥ 50%
same,"expression of colorectal CSC signature genes (ASCL2, RNF43, ZNRF3, LGR5)","[4]; SW480, 16 hours",strongly inhibited
same,ED50 HCP-1 (tumor sphere formation),ALDH^high-HCP-1 CSCs,280 nM
same,KDM3A level (IHC) at high dose,KDM3A [5]; 35 mg kg^−1,slight upregulation of KDM3A
same,KDM3A degradation in vivo (IHC),KDM3A [5]; HCP-1 xenograft tumor tissues,confirmed the PROTAC-induced KDM3A and KDM3B degradation in vivo
same,KDM3B degradation in vivo (IHC),KDM3B [6],confirmed the PROTAC-induced KDM3A and KDM3B degradation in vivo
same,"CLint Rat (liver, S9)",[7]; [9],34.5 µL/min/mg
same,"t 1/2 Rat (liver, S9)",[7]; [9],20.1 min
same,"clearance classification, rat",[7]; CLint classification bands,moderate clearance
same,half-life at 0.1 μM,"[7]; rat, s9, t 1/2 Rat (liver, S9), 0.1 μM, plus glutathione, UDPGA, PAPS, 37 °C",20 min
same,"CLint Human (liver, S9)",[8]; [9],41.6 µL/min/mg
same,"t 1/2 Human (liver, S9)",[8]; [9],16.7 min
same,"clearance classification, human",[8]; CLint classification bands,moderate clearance
same,half-life at 0.1 μM,"[8]; human, s9, t 1/2 Human (liver, S9), 0.1 μM, plus glutathione, UDPGA, PAPS, 37 °C",16 min
